Here are results for nine compounds from ChEMBL document CHEMBL1122171, “Hypobetalipoproteinemic agents. 3. Variation of the polycyclic portion of 4-(1-adamantyloxy)aniline” (1982).

Common to all, as to assay type: functional
Assay [1] concerns Rattus norvegicus. Kind of assay: Hypobetalipoproteinemic activity was determined in diet-induced hypercholesterolemic rats at a dose of 0.18 (mmol/kg)/day (total cholesterol level was determined). In outline: (§1)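 Cholesterol-cholic acid fed rats given each compound at 50 (mg/kg)/day in 0.25% aqueous methylcellulose vehicle. Serum total cholesterol, heparin precipitating lipoproteins (HPL) and HPL/cholesterol ratio measured. Values expressed as T/C, the treated-group mean divided by the control mean. Significance vs control set at p < 0.05. Food intake and weight gain monitored. Active compounds retested for confirmation.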

The subject of assay [2] is Rattus norvegicus. Kind of assay: Hypobetalipoproteinemic activity was determined in diet-induced hypercholesterolemic rats at a dose of 0.18 (mmol/kg)/day (heparin precipitating lipoproteins level was determined). In outline:
as §1

Assay [3] has as its system Rattus norvegicus. The assay is described as follows: Hypobetalipoproteinemic activity was determined in diet-induced hypercholesterolemic rats at a dose of 0.17 (mmol/kg)/day (total cholesterol level was determined). In short, it runs like this: as §1
Assay [4] is described as follows: Ratio of heparin precipitating lipoproteins level to cholesterol level was determined. In short, it runs like this:
as §1

Assay [5] relates to Rattus norvegicus. Kind of assay: Hypobetalipoproteinemic activity was determined in diet-induced hypercholesterolemic rats at a dose of 0.17 (mmol/kg)/day (heparin precipitating lipoproteins level was determined). In outline: as §1
Assay [6] has as its system Rattus norvegicus. The assay is described as follows: Hypobetalipoproteinemic activity was determined in diet-induced hypercholesterolemic rats at a dose of 0.22 (mmol/kg)/day (total cholesterol level was determined). In outline:
as §1

The subject of assay [7] is Rattus norvegicus. Kind of assay: Hypobetalipoproteinemic activity was determined in diet-induced hypercholesterolemic rats at a dose of 0.22 (mmol/kg)/day (heparin precipitating lipoproteins level was determined). In short, it runs like this: as §1
Assay [8] has as its system Rattus norvegicus. The assay is described as follows: Hypobetalipoproteinemic activity was determined in diet-induced hypercholesterolemic rats at a dose of 0.19 (mmol/kg)/day (total cholesterol level was determined). In short, it runs like this: as §1
In assay [9] the test system is Rattus norvegicus. Kind of assay: Hypobetalipoproteinemic activity was determined in diet-induced hypercholesterolemic rats at a dose of 0.19 (mmol/kg)/day (heparin precipitating lipoproteins level was determined). In short, it runs like this:
as §1

As for `Cl.Nc1ccc(OC23CCCCC2CCCC3)cc1` (stereo in doubt; 14), the T/C came to 0.92 in the assay with Rattus norvegicus [1] and 0.89 with Rattus norvegicus [2].
Consider `Nc1ccc(OC23CC4CC5C6CC(CC52)CC3C6C4)cc1`, for which the results for the T/C in the assay with Rattus norvegicus [3] and in the assay on Rattus norvegicus [5] were 0.53 and 0.35, respectively. For the same compound, the Ratio in assay [4] was 0.66.
For `CCCC(C)(C)Oc1ccc(N)cc1.Cl`, the figures for the T/C in the assay on Rattus norvegicus [6] and in the assay with Rattus norvegicus [7] were 0.84 and 0.78, respectively. Further, the Ratio in assay [4] is 0.92.
With `Nc1ccc(OC23CCCCC2CCCC3)cc1` (stereo in doubt; 14), the Ratio in assay [4] amounted to 0.97.
With `Cl.Nc1ccc(OC23CCCCC2CCCC3)cc1` (stereo in doubt; 17), the T/C in the assay on Rattus norvegicus [1] worked out at 1.38; in the assay on Rattus norvegicus [2], 1.24.
Turning to `CCCCCCCC(C)(C)Oc1ccc(N)cc1.Cl`, the T/C worked out at 0.98 in the assay on Rattus norvegicus [3] and 0.84 with Rattus norvegicus [5]. Moreover, in assay [4], the Ratio worked out at 0.86.
Consider `Nc1ccc(OC23CC4C5CC6CC4C(C2)C(C6)C5C3)cc1`, for which the results for the T/C in the assay on Rattus norvegicus [3] and in the assay on Rattus norvegicus [5] were 0.31 and 0.19, respectively. Also, in [4], the Ratio was found to be 0.62.
Regarding `CCCCCC(C)(C)Oc1ccc(N)cc1.Cl`, the T/C with Rattus norvegicus [8] is reported as 1.02; in the assay on Rattus norvegicus [9], 0.96. Also, the Ratio in assay [4] came to 0.94.
With `Nc1ccc(OC23CCCCC2CCCC3)cc1` (stereo in doubt; 17), the Ratio in [4] is 0.9.
